Measured values reported in ChEMBL document CHEMBL1212913, “Quinazolin-4-one derivatives: A novel class of noncompetitive NR2C/D subunit-selective N-methyl-D-aspartate receptor antagonists” (J Med Chem, 2010).

How the values were obtained:
[1] = molecular target: Glutamate NMDA receptor; Grin1/Grin2a (Rattus norvegicus, UniProt P35439+Q00959); experiment: Antagonist activity at rat recombinant NR1-NR2A receptor expressed in Xenopus oocytes at holding potential of -40mV by two-electrode voltage-clamp electrophysiology; type: functional, cell-based, Oocyte; conditions: read-out: IC50
Chain of Glutamate NMDA receptor; Grin1/Grin2a (Q00959 whole entry, other chains not shown): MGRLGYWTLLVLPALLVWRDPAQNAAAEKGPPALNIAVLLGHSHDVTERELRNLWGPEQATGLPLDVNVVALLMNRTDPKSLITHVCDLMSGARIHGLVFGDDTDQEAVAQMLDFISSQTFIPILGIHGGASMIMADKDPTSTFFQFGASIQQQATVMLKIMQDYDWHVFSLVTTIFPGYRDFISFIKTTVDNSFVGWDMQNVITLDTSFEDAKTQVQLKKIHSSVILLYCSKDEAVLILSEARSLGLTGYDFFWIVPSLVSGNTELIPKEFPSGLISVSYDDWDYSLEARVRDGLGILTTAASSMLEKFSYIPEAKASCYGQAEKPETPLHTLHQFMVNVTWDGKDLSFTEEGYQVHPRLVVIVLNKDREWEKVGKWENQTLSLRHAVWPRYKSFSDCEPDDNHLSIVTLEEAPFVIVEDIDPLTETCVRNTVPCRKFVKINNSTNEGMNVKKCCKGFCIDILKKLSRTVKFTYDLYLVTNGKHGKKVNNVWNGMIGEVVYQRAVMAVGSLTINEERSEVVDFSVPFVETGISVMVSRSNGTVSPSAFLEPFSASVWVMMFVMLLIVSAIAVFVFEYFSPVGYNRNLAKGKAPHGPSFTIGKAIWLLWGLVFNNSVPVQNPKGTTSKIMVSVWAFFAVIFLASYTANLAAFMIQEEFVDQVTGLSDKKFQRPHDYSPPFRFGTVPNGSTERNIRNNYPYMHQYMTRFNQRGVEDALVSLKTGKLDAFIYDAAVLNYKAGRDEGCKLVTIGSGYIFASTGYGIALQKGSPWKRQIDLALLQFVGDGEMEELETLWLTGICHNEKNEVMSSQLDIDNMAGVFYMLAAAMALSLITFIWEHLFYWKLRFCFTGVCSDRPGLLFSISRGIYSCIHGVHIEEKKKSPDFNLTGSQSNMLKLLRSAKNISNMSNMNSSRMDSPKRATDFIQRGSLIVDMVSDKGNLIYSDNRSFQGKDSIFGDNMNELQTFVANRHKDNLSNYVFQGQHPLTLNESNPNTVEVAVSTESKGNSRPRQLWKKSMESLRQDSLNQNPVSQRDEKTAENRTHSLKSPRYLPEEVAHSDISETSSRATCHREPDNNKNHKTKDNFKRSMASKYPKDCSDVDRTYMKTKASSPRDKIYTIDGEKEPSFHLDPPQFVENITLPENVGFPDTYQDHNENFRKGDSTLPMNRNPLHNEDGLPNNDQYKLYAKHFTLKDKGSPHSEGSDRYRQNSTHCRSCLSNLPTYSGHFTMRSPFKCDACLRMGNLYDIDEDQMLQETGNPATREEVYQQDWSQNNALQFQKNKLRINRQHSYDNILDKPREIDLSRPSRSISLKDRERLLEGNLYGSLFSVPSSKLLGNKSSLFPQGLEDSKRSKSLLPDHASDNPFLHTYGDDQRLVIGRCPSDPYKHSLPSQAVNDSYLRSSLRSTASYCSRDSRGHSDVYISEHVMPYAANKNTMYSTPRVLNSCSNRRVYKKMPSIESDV
Procedure, shortened: (§1)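 Oocytes expressing rat NR1-1a with NR2A, NR2B, NR2C or NR2D, clamped at −40 mV in Ba2+/HEPES recording solution pH 7.4, 23°C. Current evoked by 100 μM glutamate plus 30 μM glycine. Final DMSO 0.05-0.5%, 5-7 inhibitor concentrations, ≥4 oocytes each. IC50 from Hill fit of normalized mean composite data. […] Some NR2A oocytes given BAPTA-AM or K-BAPTA.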

[2] = molecular target: Glutamate NMDA receptor; Grin1/Grin2c (Rattus norvegicus, UniProt P35439+Q00961); experiment: Antagonist activity at rat recombinant NR1-NR2C receptor expressed in Xenopus oocytes at holding potential of -40mV by two-electrode voltage-clamp electrophysiology; type: functional, cell-based, Oocyte; procedure, shortened: as §1
Chain of Glutamate NMDA receptor; Grin1/Grin2c (Q00961 whole entry, other chains not shown): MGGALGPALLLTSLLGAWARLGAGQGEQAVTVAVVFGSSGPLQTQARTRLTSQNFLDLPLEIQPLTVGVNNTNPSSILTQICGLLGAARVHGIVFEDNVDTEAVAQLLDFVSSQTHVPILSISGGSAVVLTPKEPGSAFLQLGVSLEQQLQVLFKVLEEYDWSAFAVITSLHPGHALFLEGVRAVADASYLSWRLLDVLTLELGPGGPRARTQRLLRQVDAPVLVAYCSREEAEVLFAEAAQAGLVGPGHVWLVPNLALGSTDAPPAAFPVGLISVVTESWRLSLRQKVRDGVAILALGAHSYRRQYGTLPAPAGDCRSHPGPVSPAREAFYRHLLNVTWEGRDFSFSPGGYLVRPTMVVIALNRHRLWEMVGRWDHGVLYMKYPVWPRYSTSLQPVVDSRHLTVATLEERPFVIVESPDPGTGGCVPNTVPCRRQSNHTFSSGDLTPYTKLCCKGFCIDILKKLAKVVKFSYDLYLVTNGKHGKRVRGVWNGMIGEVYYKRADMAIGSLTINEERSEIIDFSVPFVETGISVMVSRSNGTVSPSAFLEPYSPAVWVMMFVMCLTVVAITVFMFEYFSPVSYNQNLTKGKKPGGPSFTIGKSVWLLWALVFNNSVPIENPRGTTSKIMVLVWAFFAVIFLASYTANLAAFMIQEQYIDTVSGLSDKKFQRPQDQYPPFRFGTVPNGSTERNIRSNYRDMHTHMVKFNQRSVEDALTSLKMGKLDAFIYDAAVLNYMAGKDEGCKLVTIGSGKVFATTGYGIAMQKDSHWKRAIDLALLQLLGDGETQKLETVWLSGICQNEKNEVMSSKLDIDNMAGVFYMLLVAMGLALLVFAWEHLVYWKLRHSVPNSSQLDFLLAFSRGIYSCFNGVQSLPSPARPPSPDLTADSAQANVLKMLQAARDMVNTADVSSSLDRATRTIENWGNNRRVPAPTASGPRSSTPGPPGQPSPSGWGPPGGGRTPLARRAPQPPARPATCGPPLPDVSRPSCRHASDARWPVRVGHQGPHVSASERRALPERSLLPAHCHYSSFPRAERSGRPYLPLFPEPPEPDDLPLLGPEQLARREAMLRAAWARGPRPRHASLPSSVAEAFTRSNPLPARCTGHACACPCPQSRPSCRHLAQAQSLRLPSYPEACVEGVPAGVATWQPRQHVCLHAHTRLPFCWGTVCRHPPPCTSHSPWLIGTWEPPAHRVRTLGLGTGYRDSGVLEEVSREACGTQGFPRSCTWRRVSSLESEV

[3] = molecular target: Ionotropic glutamate receptor NMDA 1/2D (Rattus norvegicus, UniProt P35439+Q62645); experiment: Antagonist activity at rat recombinant NR1-NR2D receptor expressed in Xenopus oocytes at holding potential of -40mV by two-electrode voltage-clamp electrophysiology; type: functional, cell-based, Oocyte
Procedure, shortened: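 Oocytes expressing rat NR1-1a with NR2A, NR2B, NR2C or NR2D, clamped at −40 mV in Ba2+/HEPES recording solution pH 7.4, 23°C. Current evoked by 100 μM glutamate plus 30 μM glycine. Final DMSO 0.05-0.5%, 5-7 inhibitor concentrations, ≥4 oocytes each. IC50 from Hill fit of normalized mean composite data. Some NR2A oocytes given BAPTA-AM or K-BAPTA.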

[4] = species on record: Rattus norvegicus; experiment: Selectivity ratio of IC50 for rat recombinant GLuR1 to IC50 for rat recombinant NR1-NR2D receptor
Procedure, shortened: (§2)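 Ratio of fitted IC50 values, either NR2A/NR2D or GluR1/NR2D, from two-electrode voltage-clamp Hill fits in oocytes. Where noted, calculated from IC50 values rounded to the nearest μM.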

[5] = molecular target: Glutamate NMDA receptor; Grin1/Grin2b (Rattus norvegicus, UniProt P35439+Q00960); experiment: Antagonist activity at rat recombinant NR1-NR2B receptor expressed in Xenopus oocytes at holding potential of -40mV by two-electrode voltage-clamp electrophysiology; type: functional, cell-based, Oocyte; conditions: read-out: IC50; procedure, shortened: as §1
Chain of Glutamate NMDA receptor; Grin1/Grin2b (Q00960 whole entry, other chains not shown): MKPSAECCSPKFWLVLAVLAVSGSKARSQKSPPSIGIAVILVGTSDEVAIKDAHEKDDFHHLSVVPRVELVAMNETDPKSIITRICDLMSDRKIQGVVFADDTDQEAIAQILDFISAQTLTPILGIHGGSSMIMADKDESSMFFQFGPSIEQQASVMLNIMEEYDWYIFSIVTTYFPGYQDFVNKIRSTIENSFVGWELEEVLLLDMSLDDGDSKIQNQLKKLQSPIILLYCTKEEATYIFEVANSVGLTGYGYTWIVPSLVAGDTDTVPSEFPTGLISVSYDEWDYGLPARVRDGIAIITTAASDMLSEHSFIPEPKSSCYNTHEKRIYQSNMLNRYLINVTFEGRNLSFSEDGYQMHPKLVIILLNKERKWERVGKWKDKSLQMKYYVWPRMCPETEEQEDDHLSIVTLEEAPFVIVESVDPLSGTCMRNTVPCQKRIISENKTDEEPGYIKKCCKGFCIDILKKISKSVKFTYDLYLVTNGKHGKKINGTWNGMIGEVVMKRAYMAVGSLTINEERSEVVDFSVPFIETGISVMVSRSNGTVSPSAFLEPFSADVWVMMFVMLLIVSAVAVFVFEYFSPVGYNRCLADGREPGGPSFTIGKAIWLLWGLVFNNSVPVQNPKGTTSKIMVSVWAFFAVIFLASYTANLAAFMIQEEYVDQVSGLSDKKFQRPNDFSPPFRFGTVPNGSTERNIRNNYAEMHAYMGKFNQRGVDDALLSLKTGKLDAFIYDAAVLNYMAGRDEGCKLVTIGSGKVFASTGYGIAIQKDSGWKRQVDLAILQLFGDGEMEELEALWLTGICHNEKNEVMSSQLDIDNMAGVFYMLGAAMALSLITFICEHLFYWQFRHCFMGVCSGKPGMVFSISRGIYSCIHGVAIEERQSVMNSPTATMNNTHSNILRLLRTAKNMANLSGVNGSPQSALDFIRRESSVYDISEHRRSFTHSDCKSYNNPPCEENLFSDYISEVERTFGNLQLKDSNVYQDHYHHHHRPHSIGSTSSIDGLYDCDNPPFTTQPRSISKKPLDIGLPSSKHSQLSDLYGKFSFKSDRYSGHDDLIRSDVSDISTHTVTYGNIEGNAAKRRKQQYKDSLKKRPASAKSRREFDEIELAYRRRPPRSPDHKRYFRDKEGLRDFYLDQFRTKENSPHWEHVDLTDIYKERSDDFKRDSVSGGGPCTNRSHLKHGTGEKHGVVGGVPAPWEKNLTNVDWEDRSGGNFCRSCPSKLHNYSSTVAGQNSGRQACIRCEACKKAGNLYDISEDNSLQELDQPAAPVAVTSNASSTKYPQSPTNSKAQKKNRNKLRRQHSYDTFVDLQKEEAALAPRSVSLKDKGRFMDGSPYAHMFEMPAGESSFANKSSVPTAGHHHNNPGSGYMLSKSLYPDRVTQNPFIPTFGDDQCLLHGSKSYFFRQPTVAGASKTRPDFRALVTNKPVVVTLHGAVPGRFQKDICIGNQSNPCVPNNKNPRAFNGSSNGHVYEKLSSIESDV

[6] = molecular target: Glutamate receptor 1 (Rattus norvegicus, UniProt P19490); experiment: Antagonist activity at rat recombinant GLuR1 expressed in Xenopus oocytes assessed as inhibition of glutamate-induced current by two-electrode voltage-clamp electrophysiology; type: functional, cell-based, Oocyte
Chain of Glutamate receptor 1 (P19490 whole entry, the tested form may be a part): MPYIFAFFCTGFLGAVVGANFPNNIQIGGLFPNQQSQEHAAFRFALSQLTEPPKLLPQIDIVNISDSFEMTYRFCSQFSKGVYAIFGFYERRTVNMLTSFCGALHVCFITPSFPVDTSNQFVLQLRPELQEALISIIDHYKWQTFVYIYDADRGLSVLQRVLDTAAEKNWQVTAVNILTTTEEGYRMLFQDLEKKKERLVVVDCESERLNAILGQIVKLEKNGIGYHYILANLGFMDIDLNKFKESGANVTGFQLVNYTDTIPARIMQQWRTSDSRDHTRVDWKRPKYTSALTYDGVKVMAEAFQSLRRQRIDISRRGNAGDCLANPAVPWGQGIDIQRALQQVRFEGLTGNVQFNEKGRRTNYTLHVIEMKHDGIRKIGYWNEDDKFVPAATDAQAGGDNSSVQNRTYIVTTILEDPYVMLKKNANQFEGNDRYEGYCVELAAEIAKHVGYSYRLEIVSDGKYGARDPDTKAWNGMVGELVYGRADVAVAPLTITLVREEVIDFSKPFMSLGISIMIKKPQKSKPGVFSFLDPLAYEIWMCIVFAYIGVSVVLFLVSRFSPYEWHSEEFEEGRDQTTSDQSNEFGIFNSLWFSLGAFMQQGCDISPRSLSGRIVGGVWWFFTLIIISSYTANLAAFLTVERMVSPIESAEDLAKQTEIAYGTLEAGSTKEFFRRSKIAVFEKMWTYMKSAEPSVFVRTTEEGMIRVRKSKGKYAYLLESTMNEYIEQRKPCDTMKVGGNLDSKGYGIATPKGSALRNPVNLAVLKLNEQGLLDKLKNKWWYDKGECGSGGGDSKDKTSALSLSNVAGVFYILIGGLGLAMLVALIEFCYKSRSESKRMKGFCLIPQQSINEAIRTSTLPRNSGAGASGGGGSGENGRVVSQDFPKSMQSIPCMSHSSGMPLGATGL
Procedure, shortened: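 Two-electrode voltage clamp at −40 mV on Xenopus oocytes expressing rat GluR1, perfused with 90 NaCl, 1.0 KCl, 0.5 BaCl2, 0.005 EDTA, 10 HEPES (mM), pH 7.4, 23°C; activated by 100 μM glutamate. From 20 mM DMSO stocks, 5-7 concentrations, ≥4 oocytes each. Hill fit to mean composite curves normalized to control, minimum usually fixed at 0. Response >75% at 100 μM reported as >300 μM.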

[7] = species on record: Rattus norvegicus; experiment: Selectivity ratio of IC50 for rat recombinant NR1-NR2A receptor to IC50 for rat recombinant NR1-NR2D receptor; procedure, shortened: as §2

Row | Compound | IC50 [1] | IC50 [2] | IC50 [3] | Ratio IC50 [4] | IC50 [5] | IC50 [6] | Ratio IC50 [7]
1 | O=C(O)c1ccc(-n2c(/C=C/c3cccc([N+](=O)[O-])c3)nc3ccc(-c4ccccc4)cc3c2=O)cc1 | 11 µM | 2 µM | 2 µM | 3 | 3 µM | 5 µM | 6
2 | O=C(O)c1ccc(-n2c(/C=C/c3cccc([N+](=O)[O-])c3)nc3ccc(/C=C/c4ccccc4)cc3c2=O)cc1 | 19 µM | 4 µM | 4 µM | 33 | 30 µM | 131 µM | 5
3 | O=C(O)c1ccc(-n2c(/C=C/c3cccc([N+](=O)[O-])c3)nc3c(Cl)cc(Cl)cc3c2=O)cc1 | 224 µM | 16 µM | 10 µM | 30 | 109 µM | > 300 µM | 22
4 | CSc1ccc(/C=C/c2nc3ccccc3c(=O)n2-c2ccc(C(=O)O)cc2)cc1 | 211 µM | 42 µM | 22 µM | 11 | 79 µM | 244 µM | 10
5 | O=C(O)c1ccc(-n2c(/C=C/c3cccc([N+](=O)[O-])c3)nc3cc4c(cc3c2=O)OCCO4)cc1 |  | 281 µM | 213 µM | 1 | > 300 µM | > 300 µM | 1
6 | O=C(O)c1ccc(-n2c(/C=C/c3cccc([N+](=O)[O-])c3)nc3c(Cl)cccc3c2=O)cc1 | 56 µM | 12 µM | 9 µM | 10 | 243 µM | 87 µM | 6
7 | O=C(O)c1ccc(-n2c(/C=C/c3cccc([N+](=O)[O-])c3)nc3ccc(-c4cccs4)cc3c2=O)cc1 | 157 µM | 5 µM | 3 µM | 93 | 129 µM | 280 µM | 52
8 | O=c1c2cc(I)ccc2nc(/C=C/c2cccnc2)n1-c1ccccc1 | 132 µM | > 300 µM | 108 µM | 3 | > 300 µM | > 300 µM | 1
9 | COC(=O)c1ccc(-n2c(/C=C/c3cccc([N+](=O)[O-])c3)nc3ccc(OC)cc3c2=O)cc1 | 218 µM | 39 µM | 38 µM | 4 | 46 µM | 138 µM | 6
10 | COc1cccc(-n2c(/C=C/c3cccnc3)nc3ccc(I)cc3c2=O)c1 | > 300 µM | > 300 µM |  | 1 | > 300 µM | > 300 µM | 1
11 | O=C(O)c1ccc(-n2c(/C=C/c3ccc(O)cc3)nc3ccccc3c2=O)cc1 | 38 µM |  | 36 µM | 3 | 35 µM | 110 µM | 1
12 | O=C(O)c1ccc(-n2c(/C=C/c3cccc([N+](=O)[O-])c3)nc3ccc(F)cc3c2=O)cc1 | 36 µM |  | 7 µM | 1 | 33 µM | 7 µM | 5
13 | O=C(O)c1ccc(-n2c(/C=C/c3cccc(O)c3)nc3ccccc3c2=O)cc1 | 52 µM |  | 17 µM | 1 | 30 µM | 24 µM | 3
14 | COc1ccccc1/C=C/c1nc2ccccc2c(=O)n1-c1ccc(C(=O)O)cc1 | 88 µM |  | 16 µM | 2 | 51 µM | 38 µM | 6
15 | COc1ccc(/C=C/c2nc3ccccc3c(=O)n2-c2ccc(C(=O)O)cc2)cc1 | 100 µM |  | 31 µM | 8 | 98 µM | 250 µM | 3
16 | O=C(O)c1ccc(-n2c(/C=C/c3cccc(C(F)(F)F)c3)nc3ccccc3c2=O)cc1 | 13 µM |  | 12 µM | 2 | 26 µM | 22 µM | 1
